Data from ChEMBL document CHEMBL4041500, “Attenuation of Mycobacterium species through direct and macrophage mediated pathway by unsymmetrical diaryl urea” (Eur J Med Chem, 2017).
Converted amounts (≈) assume the structure as drawn. The source made the active and inactive calls. The rule behind the calls is not given here.

Assays:
HepG2 = assay: Cytotoxicity against human HepG2 cells assessed as reduction in cell viability after 72 hrs by MTT assay; format: cell-based; details: hepg2, 72 h
How it was run: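 HepG2 cells grown in Eagle's MEM with 10% FBS at 37 °C and 5% CO2. Cells were scraped, resuspended at ~1 × 10^6 cells/mL, plated and left 24 h, then exposed to compound at 400 to 0.2 µg/mL for 72 h. Viability read by MTT assay. IC50 (50% loss of viability) taken from a dose–response curve versus log10 concentration.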

Peritoneal macrophage = assay: Cytotoxicity against Balb/c mouse peritoneal macrophages assessed as reduction in cell viability after 48 hrs by MTT assay; format: cell-based
How it was run: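 Murine peritoneal macrophages, 1 × 10^6 cells/well, exposed to compound at 0.1 to 250 µg/ml in RPMI-1640 with 10% FBS for 48h. MTT (5 mg/ml) added for 3 h at 37°C, formazan dissolved in 0.04M HCl in isopropanol for 15 min at room temperature, absorbance read at 570 nm. IC50 (50% loss of viability) taken from a dose–response curve of percentage activity versus log10 concentration.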

[1] = tested on: Mycobacterium tuberculosis; assay: Antimycobacterial activity against Mycobacterium tuberculosis H37Rv ATCC 27294 after 7 days by microplate alamar blue assay; format: functional; details: H37Rv ATCC 27294, 168 h
How it was run: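 MABA run in 7H12 medium in 96-well plates for 7 days at 37 °C. Alamar Blue and Tween 80 were then added for a further 24 h. Fluorescence was read at 530/590 nm. MIC was the lowest concentration giving a 90% fluorescence (or luminescence) reduction versus controls. Luciferase reporter strains or intracellular ATP were used for compounds with background fluorescence. Isoniazid and rifampin were run as controls.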

[2] = tested on: Mycolicibacterium smegmatis; assay: Antimycobacterial activity against Mycobacterium smegmatis MC2 155 after 48 hrs by serial dilution method; format: functional; details: str. MC2 155, 48 h
How it was run: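 M. smegmatis grown in Middlebrook 7H9 with 10% albumin–dextrose complex and 0.03% Tween80 at 37 °C. Twofold serial dilutions of compound were combined with mid-log culture diluted to OD570 0.01, giving a final range of […] in 7H9 broth. Incubated in ambient air at 37 °C for 48 h. MIC taken as the lowest concentration preventing visible growth.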

[3] = tested on: Mycolicibacterium smegmatis; assay: Inhibition of epoxy-mycolic acid biosynthesis in Mycobacterium smegmatis MC2 155 assessed as reduction in [1-14C]acetate incorporation at 5 times antibacterial MIC preincubated for 90 mins followed by [1-14C]acetate addition measured after 1 hr by liquid scintillation counting based TLC method; format: functional; details: str. MC2 155
[4] = tested on: Mycolicibacterium smegmatis; assay: Inhibition of fattyacid biosynthesis in Mycobacterium smegmatis MC2 155 assessed as reduction in [1-14C]acetate incorporation at 5 times antibacterial MIC preincubated for 90 mins followed by [1-14C]acetate addition measured after 1 hr by liquid scintillation counting based TLC method; format: functional; details: str. MC2 155
[5] = tested on: Mycobacterium tuberculosis; assay: Antimycobacterial activity against Mycobacterium tuberculosis H37Rv ATCC 27294 at 50 ug/ml after 7 days by microplate alamar blue assay relative to control; format: functional; details: H37Rv ATCC 27294, 168 h
[6] = tested on: Mycobacterium tuberculosis; assay: Antimycobacterial activity against Mycobacterium tuberculosis MC2 6030 after 2 to 3 weeks by agar plate method; format: functional
How it was run: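 Strain mc²6030 is a pantothenate auxotroph lacking RD1, grown at 37 °C in Sauton's medium plus 20 μg/ml pantothenic acid. Serial 10-fold dilutions of actively growing culture were plated on 7H10/OADC agar with 20 μg/ml pantothenic acid and increasing compound concentrations, from 10 mg/ml DMSO stocks. Plates were held 2–3 weeks at 37 °C. MIC was the concentration inhibiting 99% of growth; isoniazid served as control.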

SMILES	Activity (HepG2) [µg/mL]	Activity (Peritoneal macrophage) [µg/mL]	MIC90 [1] [µg/mL]	MIC [2] [µg/mL]	inhibition [3]	inhibition [4]	inhibition at 50 µg/mL [5] [%]	MIC99 [6] [µg/mL]
CC(C)=CCOc1cccc(NC(=O)Nc2ccccc2Br)c1	131.9	119.4	38.7 (≈ 103 µM)	25 (≈ 66.6 µM)				
CC(C)=CCOc1cccc(NC(=O)Nc2cccc(C(F)(F)F)c2)c1	135.6	116.7	40.2 (≈ 110 µM)	3.12 (≈ 8.56 µM)	Active	inactive		
CC(C)=CCOc1cccc(NC(=O)Nc2cccc(F)c2)c1	94	83.7	> 50	25 (≈ 79.5 µM)	Active	inactive	89	
CCCCOc1cccc(NC(=O)Nc2ccccc2C)c1	175.1	152.9	> 50	> 200			70	> 100
CC(C)=CCOc1cccc(NC(=O)Nc2ccccc2C(F)(F)F)c1	71.4	69.4	> 50	12.5 (≈ 34.3 µM)			45	
CC(C)=CCOc1cccc(NC(=O)Nc2ccccc2[N+](=O)[O-])c1	61.4	58.1	> 50	> 200			43	
CCCCOc1ccc(NC(=O)Nc2cccc([N+](=O)[O-])c2)cc1		75.2						
C=CCOc1ccc(NC(=O)Nc2cccc([N+](=O)[O-])c2)cc1	111.4	87.5	45.5 (≈ 145 µM)	100 (≈ 319 µM)				10 to 100 (≈ 31.9 to 319 µM)
CCCCOc1ccc(NC(=O)Nc2cccc(C#N)c2)cc1	206.7	180.9	> 50	> 200			22	> 100
CC(C)=CCOc1ccc(NC(=O)Nc2cccc([N+](=O)[O-])c2)cc1	142.6	131.2	> 50	> 200			69	> 100
C=CCOc1cccc(NC(=O)Nc2ccccc2)c1	150.6	142.5	> 50	100 (≈ 373 µM)			73	20 (≈ 74.5 µM)
CC(C)=CCOc1cccc(NC(=O)Nc2ccc(F)cc2)c1	102.8	87.1	> 50	100 (≈ 318 µM)			68	
CC(C)=CCOc1cccc(NC(=O)Nc2ccc(Br)cc2)c1	135.6	140.2	> 50	50 to 100 (≈ 133 to 266 µM)			86	
CC(C)=CCOc1cccc(NC(=O)Nc2cccc(Cl)c2)c1	114.3	96.7	48.6 (≈ 147 µM)	25 (≈ 75.6 µM)				
C=CCOc1cccc(NC(=O)Nc2ccccc2C)c1	102.4	90.3	> 50	> 200			68	> 100
CC(C)=CCOc1cccc(NC(=O)Nc2cccc(C)c2)c1	175.3	160.3	32.2 (≈ 104 µM)	50 (≈ 161 µM)				
CCCCOc1cccc(NC(=O)Nc2cccc([N+](=O)[O-])c2)c1	97.3	74.3	> 50	> 200			79	50 (≈ 152 µM)
CC(C)=CCOc1cccc(NC(=O)Nc2ccc(Cl)cc2)c1	122.3	115.3	> 50	50 to 100 (≈ 151 to 302 µM)			75	

SMILES	Activity (HepG2) [µg/mL]	Activity (Peritoneal macrophage) [µg/mL]	MIC90 [1] [µg/mL]	MIC [2] [µg/mL]	inhibition [3]	inhibition [4]	inhibition at 50 µg/mL [5] [%]	MIC99 [6] [µg/mL]
CC(C)=CCOc1cccc(NC(=O)Nc2ccccc2)c1	168.2	141.8	> 50	> 200			79	30 (≈ 101 µM)
CC(C)=CCOc1cccc(NC(=O)Nc2ccc(C(F)(F)F)cc2)c1	142.2	115.3	> 50	6.25 (≈ 17.2 µM)			69	
C=CCOc1cccc(NC(=O)Nc2cccc([N+](=O)[O-])c2)c1	105.6	78.4	> 50	50 (≈ 160 µM)			76	5 (≈ 16 µM)
CC(C)=CCOc1cccc(NC(=O)Nc2ccc(C)cc2)c1	140.6	127.6	10.5 (≈ 33.8 µM)	12.5 (≈ 40.3 µM)				
CC(C)=CCOc1cccc(NC(=O)Nc2cccc(Br)c2)c1	148.1	131.8	26.5 (≈ 70.6 µM)	12.5 (≈ 33.3 µM)				
CC(C)=CCOc1cccc(NC(=O)Nc2ccccc2F)c1	82.4	68.2	> 50	50 (≈ 159 µM)			45	
CC(C)=CCOc1ccc(NC(=O)Nc2ccccc2C)cc1		81.3	> 50	50 to 200 (≈ 161 to 644 µM)			61 to 75	50 to 100 (≈ 161 to 322 µM)
CC(C)CCOc1ccc(NC(=S)Nc2ccc(OCCC(C)C)cc2)cc1 [TIOCARLIDE]	31.3	12.5	2.3 (≈ 5.74 µM)	25 (≈ 62.4 µM)				
CC(C)=CCOc1ccc(NC(=O)Nc2cccc(C#N)c2)cc1	186.4	169.1	> 500	50 (≈ 156 µM)			82	5 (≈ 15.6 µM)
CCCCOc1ccc(NC(=O)Nc2ccccc2)cc1	132.5	108.9	> 50	> 200			41	> 100
C=CCOc1ccc(NC(=O)Nc2ccccc2)cc1	182.4	152.6	> 50	> 200			84	> 100
C=CCOc1ccc(NC(=O)Nc2ccccc2C)cc1	99.2	122.1	24.5 (≈ 86.8 µM)	50 (≈ 177 µM)				100 (≈ 354 µM)
CC(C)=CCOc1cccc(NC(=O)Nc2ccccc2Cl)c1	128.2	105.6	> 50	50 (≈ 151 µM)			64	
CCCCOc1cccc(NC(=O)Nc2ccccc2)c1	124.1	121.7	> 50	> 200			57	50 to 100 (≈ 176 to 352 µM)
NNC(=O)c1ccncc1 [ISONIAZID]	> 200	> 200	0.11 (≈ 0.802 µM)	6.25 (≈ 45.6 µM)				0.05 (≈ 0.365 µM)
CC(C)=CCOc1cccc(NC(=O)Nc2ccc([N+](=O)[O-])cc2)c1	91.6	75.2	> 50	100 (≈ 293 µM)			94	
C=CCOc1ccc(NC(=O)Nc2cccc(C#N)c2)cc1	103.5	96.7	> 50	> 200			66	> 100
